# A selection: hits, their analogues and other compounds. The true share with any hit is near 4.8%.
# CSC inhib – cancer stem cell viability inhibitors, primary screen, luminescence; cancer stem cell-like cells viability; inhibition, % at 7.5 µM; hit rate 1.1% among 300,000; in the data active = inhibition above about 75%; inconclusive = no clear call, values can overlap the other calls; tested in HMLE shEcad cells
# Mdm2-MdmX inh – inhibitors of human Mdm2-MdmX association, primary screen, cell-based, luminescence, split luciferase, SaOS-2, uHTS. AID 485346, 2010. SaOS-2 split-luciferase Mdm2/MdmX complementation. Protein Mdm4 (Homo sapiens) + E3 ubiquitin-protein ligase Mdm2 (Homo sapiens), …. inhibition, % at 8 µM. hit rate 3% among 330,000;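 active = inhibition of at least 50% at 8 µM in the primary screen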
# Target sequence (O15151 whole entry, looked up): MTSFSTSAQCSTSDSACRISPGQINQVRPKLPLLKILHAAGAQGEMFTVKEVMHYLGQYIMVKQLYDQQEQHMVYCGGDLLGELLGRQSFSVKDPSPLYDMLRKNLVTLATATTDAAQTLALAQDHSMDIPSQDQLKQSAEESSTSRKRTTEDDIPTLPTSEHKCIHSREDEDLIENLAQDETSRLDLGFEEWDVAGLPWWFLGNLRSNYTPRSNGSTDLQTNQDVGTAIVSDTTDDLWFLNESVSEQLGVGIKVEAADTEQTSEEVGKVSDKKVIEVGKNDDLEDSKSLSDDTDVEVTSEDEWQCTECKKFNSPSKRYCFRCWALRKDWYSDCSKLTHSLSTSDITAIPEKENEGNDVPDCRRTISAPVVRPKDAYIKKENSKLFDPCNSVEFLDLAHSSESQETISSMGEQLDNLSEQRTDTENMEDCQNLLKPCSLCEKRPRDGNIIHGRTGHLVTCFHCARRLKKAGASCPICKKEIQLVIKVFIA
# Target sequence (Q00987 whole entry, looked up): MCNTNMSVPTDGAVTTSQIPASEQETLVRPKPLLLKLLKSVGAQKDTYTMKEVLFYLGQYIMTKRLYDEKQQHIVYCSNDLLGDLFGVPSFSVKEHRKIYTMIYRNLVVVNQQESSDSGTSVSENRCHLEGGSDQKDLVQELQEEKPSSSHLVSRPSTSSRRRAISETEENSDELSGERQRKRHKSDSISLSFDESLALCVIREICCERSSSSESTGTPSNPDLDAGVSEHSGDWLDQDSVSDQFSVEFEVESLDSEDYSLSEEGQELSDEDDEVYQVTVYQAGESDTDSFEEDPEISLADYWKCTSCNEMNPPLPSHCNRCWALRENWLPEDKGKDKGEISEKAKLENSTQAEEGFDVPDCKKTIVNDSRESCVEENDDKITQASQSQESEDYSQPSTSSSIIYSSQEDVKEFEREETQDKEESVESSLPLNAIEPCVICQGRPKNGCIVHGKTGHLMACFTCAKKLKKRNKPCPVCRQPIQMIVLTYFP
# Beta apoptosis – inhibitors of cytokine-induced beta cell apoptosis, primary screen, luminescence. INS-1E cytokine-induced death, ATP luminescence, 48 h; percent of positive-control rescue, neutral wells zero. protection from apoptosis, % (concentration not given with the values). hit rate 0.8% among 300,000. AID 435005, 2010;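 active = Every replicate reaches about 75%, or at least half do and their mean reaches it too, limit read from the data; inconclusive = At least half of replicates reach the limit but their mean does not; inactive = Under half of replicates reach the limit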;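 also: 0% = cytokine-treated negative control wells and 100% = positive control rescue; higher means more ATP so stronger rescue from cytokine killing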
# UPR XBP1 act – activators of adaptive XBP1 UPR arm, primary screen, cell-based, CHO-XBP1 luciferase reporter, luminescence, uHTS. AID 463104, 2010. IRE1-XBP1 UPR activation; percent of tunicamycin response, DMSO as zero. activation, % at 20 µM. hit rate 0.33% among 330,000;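 active = versus positive control, 20 µM dose yields 30% or more activation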;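 also: 100% = tunicamycin at 10 µg/mL and 0% = DMSO only wells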
#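 Material: CHO cell line with stable XBP1 luciferase reporter; buffer or medium: F12 medium containing 10% fetal bovine serum; compound: single point, 20 µM final compound, 1% DMSO; incubation: 6 h treatment, 37 °C; measured by: glow luminescence from Steady-Glo reagent; evaluation: activation, % of tunicamycin; control set: tunicamycin high, DMSO low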
# SKKanGAS inh – S. pyogenes SKKanGAS growth inhibitors in kanamycin, primary screen, streptokinase expression inhibitor project, SKKanGAS strain, BacTiter-Glo luminescence. hit rate 1.3% among 300,000. 6 h. inhibition, % at 7.5 µM;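 active = mean replicate score, as percent of positive control median, at least 50; inconclusive = mean below 50 but one replicate at or above 50; inactive = mean and every replicate below 50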;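 also: strain carries kanamycin resistance gene driven by streptokinase promoter and grows in 40 µg/ml kanamycin; loss of luminescence reflects streptokinase promoter inhibition or plain growth inhibition; 0% = median of DMSO wells and 100% = positive control at its reference dose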
# CHOP UPR activ – activators of apoptotic CHOP UPR arm, primary screen, cell-based, CHO-CHOP luciferase reporter, luminescence, uHTS | UPR activation; percent of tunicamycin response over DMSO baseline | activation, % at 10 µM | hit rate 0.34% among 330,000;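 active = at 10 µM dose, activation of 40% or more, normalized to positive control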;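 also: 100% = tunicamycin at 10 µg/mL and 0% = DMSO alone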
#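 measured by = luciferase luminescence | assay system = CHO-CHOP cells, stable luciferase reporter of PERK-eIF2a-CHOP signalling | amount = 500 reporter cells seeded per well | timing = 6 h compound exposure at 37 °C after overnight seeding | controls = positive tunicamycin 10 µg/mL, negative DMSO alone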
# Mdm2-MdmX conf – Mdm2-MdmX complex disruptors, retested hits, confirmation, luminescence, single concentration | shares compounds with Mdm2-MdmX inh | hit rate 55% among 10,000 | inhibition, % at 8 µM | Mdm2-MdmX binding, luminescent assay; in the data active = inhibition above about 40%
# Full FLuc ctr – full-length luciferase signal inhibition, confirmation, counter-screen for Mdm2/MdmX interaction inhibitor project, cell-based, single concentration, SaOS-2; hit rate 77% among 6,200; shares compounds with Mdm2-MdmX inh; inhibition, % at 8 µM; SaOS-2 full-length luciferase counterscreen, luminescence; AID 504607, 2011;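 active = mean inhibition at 8 µM reaching about 37%, which flags the compound as non-specific, limit read from the data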;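 also: p53-null SaOS-2 cells with luciferase driven by a doxycycline-inducible promoter; compound on cells about two nights before reading with doxycycline added after day one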
# * marks the source's active call; other numbers are inactive results; u = inconclusive; x = no result shown.
SMILES,CSC inhib,Mdm2-MdmX inh,Beta apoptosis,UPR XBP1 act,SKKanGAS inh,CHOP UPR activ,Mdm2-MdmX conf,Full FLuc ctr
COc1ccc(/C=C/C(=O)Nc2ccc3nc4n(c(=O)c3c2)CCCC4)cc1,55.8,69.8*,0.9,25.7,16.4,6.6,3.1,x
COc1ccc(NC(=O)Cc2ccc(-c3ccccc3)cc2)cn1,59.2,51.9*,5.1,-2.1,0.6,-1.8,54.5*,62.0*
CCc1cc(C(=O)Nc2ncccc2O)sc1C,-0.6,-29.7,7.9,-6.6,6.6,-2.0,x,x
O=C1c2ccccc2NC(c2ccc(F)cc2)N1Cc1ccccc1 (stereo unspecified),12.7,-22.2,x,-0.8,9.5,0.4,x,x
Cc1ccc(C(=O)N2CCN(c3ncnc4c3cnn4-c3ccccc3)CC2)cc1,-11.4,82.5*,5.7,5.8,-0.2,3.2,58.4*,67.9*
COC(=O)c1c(NC(=O)c2ccccc2N(C)S(=O)(=O)c2ccccc2)sc2c1CCCC2,x,x,x,x,16.6,x,x,x
Cc1ccc(Nc2nc(N/N=C\c3ccc4c(c3)OCO4)nc(N3CCOCC3)n2)cc1,53.8,64.8*,2.2,7.2,u,2.7,57.0*,78.1*
COc1cc(CN2CCN(C(c3ccccc3)c3ccccc3)CC2)cc(OC)c1OC,1.7,16.1,12.0,-4.0,1.2,2.8,x,x
CCOC(=O)Cn1c(-c2nonc2NC(=O)c2ccccc2F)nc2ccccc21,41.3,91.0*,3.0,2.0,1.7,-1.0,93.4*,34.7
COc1ccccc1NC(=O)CSc1nc(=O)n(Cc2ccncc2)c2c1CCCC2,-11.2,28.5,x,-2.6,-14.7,7.5,x,x
Cc1nn(-c2ccccc2)c(C)c1/C=N/NC(=O)c1cc(-c2ccccc2)n[nH]1,73.0,59.0*,32.7,13.8,29.7,-0.7,62.7*,79.3*
C=CCOc1ccc(C(=O)Nc2ccccc2C(=O)NCc2cccnc2)cc1,-3.1,57.7*,0.4,5.9,0.3,1.6,55.2*,60.8*
CCC/C(C#Cc1cc(OC)cc(OC)c1)=C1/c2ccccc2C(=O)N1c1ccccc1,11.2,23.8,1.3,-3.0,x,-2.5,x,x
COc1cccc(-c2nc(-c3ccccc3)nc(N3CCN(C)CC3)c2C#N)c1,-10.9,66.4*,13.2,5.0,7.3,-0.3,53.9*,77.3*
O=C(Nc1nnc(-c2ccc3c(c2)CCCC3)o1)c1ccccc1,91.6*,57.3*,7.4,-2.1,93.7*,-2.9,65.8*,47.2*
COc1ccccc1NC(=O)C(C)Sc1nnc2ccccn12 (stereo unspecified),x,-15.7,-4.4,1.6,x,1.0,x,x
O=C(Nc1ccc(N2CCN(c3ccc(C(F)(F)F)cn3)CC2)nc1)c1cccs1,-2.2,56.3*,-5.5,-1.1,0.9,-0.7,6.3,x
Cn1nc(C(F)(F)F)c2cc(C(=O)Nc3ccc(C(F)(F)F)cc3)sc21,71.8,60.9*,35.3,4.5,26.3,3.8,12.2,x
CCOC(=O)c1c(NC(=O)COc2ccccc2F)sc2c1CC(C)(C)NC2(C)C,45.0,83.5*,x,11.6,-4.0,1.9,71.8*,63.3*
Cc1ccn2c(NC3CCCC3)c(-c3ccccn3)nc2c1,62.0,74.4*,16.4,5.5,90.6*,23.2,43.2*,43.4*
C=CCC[C@@H](Cc1ccc(F)cc1)C(=O)OC[C@@H](NC(=O)[C@H](CC=C)CC(=O)N(CCO)Cc1ccccc1)c1ccccc1,28.1,32.0,-5.7,1.0,x,-0.1,x,x
COc1ccc2ccccc2c1/C=N/NC(=O)c1cccc(Br)c1,-1.1,-7.4,-4.5,-3.0,-10.8,1.8,x,x
CN(C)c1ccc(C(C(=O)NC2CCCCC2)N(Cc2ccco2)C(=O)c2snc(C(N)=O)c2N)cc1 (stereo unspecified),10.3,51.1*,2.6,0.3,4.2,4.0,37.5,92.5*
Nc1ccc(Sc2ccc([N+](=O)[O-])cc2)cc1,6.3,17.2,-2.9,1.5,-2.7,-1.3,x,x
CC(C)N(Cc1nccn1C)C(=O)c1cc(COc2ccc(-n3cncn3)cc2)on1,3.9,1.8,-2.7,-2.7,-1.7,-1.0,x,x
SMILES,CSC inhib,Mdm2-MdmX inh,Beta apoptosis,UPR XBP1 act,SKKanGAS inh,CHOP UPR activ,Mdm2-MdmX conf,Full FLuc ctr
CC(=O)c1ccccc1-c1csc2ncnc(Sc3nnnn3C)c12,24.4,32.2,-34.7,0.9,x,2.0,x,x
Oc1ccccc1CNc1ccc(Br)cn1,7.2,78.0*,-10.5,0.2,8.2,4.1,68.4*,28.8
COc1ccc(/C=C/C(=O)OCC(=O)NC2CC2)c(OC)c1,-6.3,-24.7,1.4,0.4,x,0.1,x,x
CC(CCN1CCN(c2ccc(F)cc2)CC1)c1ccccc1 (stereo unspecified),31.5,4.5,-3.0,-1.0,5.5,-1.0,x,x
O=C(N/N=C/c1cn(-c2ccccc2)nc1-c1cccs1)c1ccc(Cl)cc1,-6.9,51.7*,48.5,0.6,20.0,3.4,31.1,x
COc1cccc(CNC(=O)C2CCN(S(=O)(=O)c3ccc4c(c3)OCCO4)CC2)c1,x,6.9,-0.8,-3.8,-2.7,2.4,x,x
O=C(C[C@@H]1C/C=C\C[C@H](NC(=O)OCC2c3ccccc3-c3ccccc32)C(=O)O[C@H](c2ccccc2)CNC1=O)NCCO,2.3,-6.1,8.4,-2.1,x,0.6,x,x
CC(=O)Nc1ccc(NC(=O)CSc2ncc(C(=O)Nc3ccccc3)c(=O)n2C)cc1,u,2.9,-12.1,-5.7,-4.1,8.3,x,x
O=C(NC(=S)/C(=C1\CCCCCN1)[N+](=O)[O-])c1ccccc1,-0.3,85.0*,0.5,-8.4,x,-4.2,79.4*,142.1*
COc1nnc(-c2ccc(N3CCOCC3)c(NC(=O)C3CCCCC3)c2)c2ccccc12,-6.7,16.0,2.0,1.0,-7.6,1.1,x,x
O=C(OCc1cccc(Cl)c1)c1cc([N+](=O)[O-])ccc1N1CCOCC1,x,14.5,-1.1,2.3,5.2,0.7,x,x
CC(=O)N1c2c(cc(Br)cc2S(=O)(=O)N2CCN(c3ccccc3F)CC2)CC1C (stereo unspecified),20.6,18.5,-2.7,-3.4,15.0,0.2,x,x
Cc1cccc2c1-c1sc(C(=O)NCCCN3CCC(C)CC3)cc1CO2,16.0,57.4*,3.8,-1.8,4.6,3.9,15.2,x

# High-throughput results (PubChem)
